13 compounds from ChEMBL document CHEMBL3102752, “Identification of novel drug scaffolds for inhibition of SARS-CoV 3-Chymotrypsin-like protease using virtual and high-throughput screenings” (Bioorg Med Chem, 2014) can be followed below.

As usually defined, the pIC50 is the negative decadic logarithm of the IC50, by convention in mol/L. By pKi is commonly meant the negative decadic logarithm of the Ki, by convention in mol/L.

pIC50, pKi: −log10 of the molar value. Counter-ions that a name gives are not always drawn. Calls of active or inactive are those of the source. No cut-off for these calls is given here.

Assay [1] has as its target Replicase polyprotein 1ab (Severe acute respiratory syndrome-related coronavirus) (UniProt P0C6X7). The experiment in a line: Inhibition of SARS coronavirus 3C-like protease using 5-FAM-TSATLQSGFRK(QXL520)-NH2 as substrate at 100 uM preincubated for 5 mins followed by substrate addition measured after 6 mins by FRET assay in presence of GSH relative to control.
The target is the same in assay [2]. The experiment in a line: Inhibition of SARS coronavirus 3C-like protease using 5-FAM-TSATLQSGFRK(QXL520)-NH2 as substrate at 100 uM preincubated for 5 mins followed by substrate addition measured after 6 mins by FRET assay relative to control.
For assay [3], the target named is T1, Replicase polyprotein 1ab (Severe acute respiratory syndrome-related coronavirus, UniProt P0C6X7). As to the kind of experiment: Inhibition of SARS coronavirus 3C-like protease using 5-FAM-TSATLQSGFRK(QXL520)-NH2 as substrate preincubated for 5 mins followed by substrate addition measured after 6 mins by FRET assay in presence of GSH. Put shortly: (§1)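 Enzyme preincubated 5 min with compound (0–200 μM, 2-fold series), then 15 μM FAM/QXL substrate added. Continuous fluorescence read for 6 min, in triplicate. IC50 from Hill fit over two to four independent assays.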

Assay [4] addresses T1, Replicase polyprotein 1ab. The experiment in a line: Inhibition of SARS coronavirus 3C-like protease using 5-FAM-TSATLQSGFRK(QXL520)-NH2 as substrate preincubated for 5 mins followed by substrate addition measured after 6 mins by FRET assay. Put shortly:
as §1

The target in assay [5] is Replicase polyprotein 1ab (Severe acute respiratory syndrome-related coronavirus) (UniProt P0C6X7). As to the kind of experiment: Binding affinity to SARS coronavirus 3C-like protease using 5-FAM-TSATLQSGFRK(QXL520)-NH2 as substrate by SPR analysis. (In general: SPR reads the build-up and loss of mass on a sensor chip optically.)
Assay [6] can be described thus: Inhibition of SARS coronavirus PL-protease. Also on record: species or system Severe acute respiratory syndrome-related coronavirus.
The target in assay [7] is T1, Replicase polyprotein 1ab. The experiment in a line: Inhibition of SARS coronavirus 3C-like protease using 5-FAM-TSATLQSGFRK(QXL520)-NH2 as substrate.
Assay [8] addresses Replicase polyprotein 1ab (Severe acute respiratory syndrome-related coronavirus) (UniProt P0C6X7). As to the kind of experiment: Reversible inhibition of SARS coronavirus 3C-like protease using 5-FAM-TSATLQSGFRK(QXL520)-NH2 as substrate assessed as recovery rate at 20 x IC50 preincubated for 1 hr followed by compound washout by FRET assay in presence of GSH. Also on record: scale not given: the % may be the effect or the level left. Put shortly:
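No-compound enzyme served as control. Samples desalted to remove compound; activity measured before and after buffer exchange by the IC50 assay.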

For assay [9] the target is unchanged. The experiment in a line: Binding affinity to SARS coronavirus 3C-like protease using 5-FAM-TSATLQSGFRK(QXL520)-NH2 as substrate up to 90 uM by SPR analysis. Put shortly:
(§2)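 Untagged native 3CLpro amine-coupled to CM5 chip (in 10 mM sodium acetate pH 5.0). Ethanolamine-blocked channel as reference. Running buffer HBS-P pH 7.4, 20 °C.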

For assay [10] the target is unchanged. As to the kind of experiment: Binding affinity to SARS coronavirus 3C-like protease using 5-FAM-TSATLQSGFRK(QXL520)-NH2 as substrate up to 200 uM by SPR analysis. Put shortly: as §2
For assay [11], the target named is T1, Replicase polyprotein 1ab. As to the kind of experiment: Competitive inhibition of SARS coronavirus 3C-like protease using 5-FAM-TSATLQSGFRK(QXL520)-NH2 as substrate by Dixon plot analysis. Put shortly:
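Best-fit inhibition model chosen by fitting competitive, non-competitive, uncompetitive or mixed equations to give Ki. Dixon plot; three independent assays.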

Assay [12] addresses Ubiquitin carboxyl-terminal hydrolase isozyme L1 (Homo sapiens) (UniProt P09936). The experiment in a line: Inhibition of human UCH-L1. Summed up: (§3)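 IC50 determined in triplicate with 32 positive and 32 negative controls per plate. Data fitted to a three-parameter Hill equation.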
For the next assay, the system named is Hepacivirus hominis. The experiment in a line: Inhibition of Hepatitis C virus NS3/4A protease. Summed up: as §3
In assay [13] the target is T2, Dihydroorotase (Bacillus anthracis) (UniProt Q81WF0).
T2 sequence (whole entry): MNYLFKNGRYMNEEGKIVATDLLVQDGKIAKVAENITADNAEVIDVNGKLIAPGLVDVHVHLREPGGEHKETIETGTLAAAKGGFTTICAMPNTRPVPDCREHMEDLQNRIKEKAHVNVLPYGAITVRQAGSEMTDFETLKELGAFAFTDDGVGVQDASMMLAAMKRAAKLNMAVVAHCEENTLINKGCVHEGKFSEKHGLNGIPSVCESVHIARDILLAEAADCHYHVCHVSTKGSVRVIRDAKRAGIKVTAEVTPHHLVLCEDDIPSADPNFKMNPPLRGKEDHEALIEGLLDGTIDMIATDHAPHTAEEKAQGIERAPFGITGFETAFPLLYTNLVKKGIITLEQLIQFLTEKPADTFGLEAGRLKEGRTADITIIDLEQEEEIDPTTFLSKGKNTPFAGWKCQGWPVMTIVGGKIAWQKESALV
As to the kind of experiment: Inhibition of Bacillus anthracis dihydroorotase. Put shortly: as §3

In the next assay the test system is Streptococcus pneumoniae. As to the kind of experiment: Inhibition of Streptococcus pneumoniae PurC. Put shortly:
as §3

Sequence of Ubiquitin carboxyl-terminal hydrolase isozyme L1 (Homo sapiens) (P09936 whole entry, looked up): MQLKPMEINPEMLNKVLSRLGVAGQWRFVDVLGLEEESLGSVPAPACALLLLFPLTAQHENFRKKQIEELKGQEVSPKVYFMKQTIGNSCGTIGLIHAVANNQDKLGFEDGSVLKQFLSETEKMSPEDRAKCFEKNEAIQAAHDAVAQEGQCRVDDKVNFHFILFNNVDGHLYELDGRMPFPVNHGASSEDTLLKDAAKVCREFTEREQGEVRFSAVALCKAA

Consider `COc1ccccc1CNC(=O)[C@H](C)NS(=O)(=O)c1ccccc1`, for which the inhibition result in [1] and in assay [2] was “inactive” throughout.
Turning to `COCCOCCn1c(CCCO)nc2ccccc21`, the inhibition result in assay [1] and in assay [2] was “inactive” each time. For the same compound, the pIC50 was 3.73 in assay [3] and 4.59 in assay [4].
For the compound `OCCCc1nc2ccccc2n1CCOc1ccccc1`, the result in assay [5] was inactive. The inhibition result in assay [1] and in assay [2] was “inactive” each time. The pIC50 in [3] was 4.13; in [4] it was less than 3.70.
For `CN(CC(=O)NC1CCCC1)S(=O)(=O)c1cccc(Cl)c1`, the pIC50 in assay [3] is less than 3.70; in [4], 6.03.
`CCCCC(CC)CNC(=N)NC(=N)NCCCCCCNC(=N)NC(=N)NCC(CC)CCCC` (stereo not given) [ALEXIDINE DIHYDROCHLORIDE]: the pIC50 was less than 3.70 in assay [6], 4.75 in [3], 4.61 in [4] and 4.60 in assay [7]. In addition, the outcome in [5] was inactive.
In the case of `Nc1ccc(F)c(S(=O)(=O)Nc2cccc(C(F)(F)F)c2)c1`, the inhibition result in assay [1] and in assay [2] was “inactive” throughout. Further, the pIC50 in [3] is less than 3.70; in assay [4], 4.53.
In the case of `COc1ccc(C(=O)Cn2c(NCCO)nc3ccccc32)cc1`, the Activity in assay [8] was determined as 14.3%. Also, the inhibition result in assay [1] and in assay [2] was “inactive” throughout. The results for the pIC50 in assay [3] and in [4] were 4.39 and 4.54, respectively.
`CCOc1ccc(S(=O)(=O)NCc2ccc3c(c2)OCO3)cc1C`: the pIC50 is less than 3.70 in assay [6], 4.12 in assay [3] and less than 3.70 in assay [4]. For the same compound, the Activity in assay [8] was greater than 50%. The inhibition entry in assay [1] and in [2] was “inactive” each time.
Take `COc1ccc(N(CC(=O)NCc2ccco2)S(C)(=O)=O)cc1`: the result in assay [9] was inactive. In addition, the inhibition result in assay [1] and in assay [2] was “inactive” each time. For the same compound, the pIC50 in [3] is 4.21; in [4], 4.79.
Turning to `S=C(NCc1cccnc1)SCc1cc(Cl)sc1Cl`, the figures for the pIC50 in assay [6], in assay [3] and in assay [4] were less than 3.70, 5.04 and 6.80, respectively. The Activity in assay [8] is greater than 50%.
For the compound `C(=C\c1ccccc1)/C[N+]1(C/C=C/c2ccccc2)CCN(C(c2ccccc2)c2ccccc2)CC1`, the pIC50 in assay [6] was less than 3.70; in assay [3] it was 4.55; in assay [4], 4.53. The result in assay [10] was Active.
Consider `O=C(c1cncc(Br)c1)N1CCN(Cc2ccsc2)CC1`, for which the figures for the negative-log IC50 (pIC50) in assay [6], in assay [3] and in assay [4] were 3.98, 4.61 and 4.97, respectively. Moreover, in assay [5], the result was inactive.
As for `Cn1cnc2cc(NC(=O)c3ccc(Cl)cc3)ccc21`, the pIC50 was less than 3.70 in [6], 4.51 in [3], 4.56 in [4] and 4.74 in assay [7]. The same compound had a negative logarithm of the Ki (pKi) in [11] of 4.56. In addition, in assay [8], the Activity was greater than 50%. For the same compound, the inhibition result (in assay [12]; in the assay with Hepacivirus hominis; in assay [13]; in the assay with Streptococcus pneumoniae) was “inactive” each time.
